This passage reports MIC results from ChEMBL document CHEMBL1155277, “Synthesis of new 4-isopropylthiazole hydrazide analogs and some derived clubbed triazole, oxadiazole ring systems--a novel class of potential antibacterial, antifungal and antitubercular agents” (Eur J Med Chem, 2009).

≈ marks a conversion by molar mass, not a printed value. A value given as a limit tells only on which side of the number the result lay.

Assay type in all cases: functional
One assay has as its system Staphylococcus aureus. Briefly: Antimicrobial activity against Staphylococcus aureus ATCC 11632 after 24 hrs by broth microdilution method. The following applies: ATCC 11632, 24 h. The procedure, abridged:
(§1)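 Broth microdilution in tubes. Compounds were dissolved at 10 mg in 1 mL DMSO and diluted in Mueller-Hinton Broth for bacteria or Sabouraud Liquid Medium for yeasts and A. niger. Final concentrations were 1–500 µg/mL (1, 2, 4, 8, 16, 31.25, 62.5, 125, 250, 500), with DMSO at most 1% v/v. Inoculum was 10^5 cfu/mL, incubated at 37 °C for 24 h. MIC was the lowest concentration giving complete growth inhibition. Media and media-plus-DMSO served as growth controls.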
For orientation: In broth dilution the organism is exposed to a series of concentrations in liquid medium.

A further assay has as its system Enterococcus faecalis. Briefly: Antimicrobial activity against Streptococcus faecalis ATCC 14506 after 24 hrs by broth microdilution method. The following applies: ATCC 14506, 24 h. The procedure, abridged:
as §1

Another assay has as its system Bacillus subtilis. Briefly: Antimicrobial activity against Bacillus subtilis ATCC 60511 after 24 hrs by broth microdilution method. The following applies: ATCC 60511, 24 h. The essentials:
as §1

Another assay deals with Klebsiella pneumoniae. Briefly: Antimicrobial activity against Klebsiella pneumoniae ATCC 10031 after 24 hrs by broth microdilution method. The following applies: ATCC 10031, 24 h. The essentials:
as §1

The next assay has as its system Escherichia coli. Briefly: Antimicrobial activity against Escherichia […] after 24 hrs by broth microdilution method. The procedure, abridged:
as §1

For the next assay, the system named is Pseudomonas aeruginosa. Briefly: Antimicrobial activity against Pseudomonas aeruginosa ATCC 10145 after 24 hrs by broth microdilution method. The following applies: ATCC 10145, 24 h. The essentials: as §1
In a further assay the test system is Saccharomyces cerevisiae. The experiment in a line: Antimicrobial activity against Saccharomyces cerevisiae ATCC 9763 after 24 hrs by broth microdilution method. Conditions: ATCC 9763, 24 h. The procedure, abridged:
as §1

Another assay has as its system Candida tropicalis. The experiment in a line: Antimicrobial activity against Candida tropicalis ATCC 1369 after 24 hrs by broth microdilution method. Conditions: ATCC 1369, 24 h. The essentials: as §1
For another assay, the system named is Aspergillus niger. Briefly: Antimicrobial activity against Aspergillus niger ATCC 6275 after 24 hrs by broth microdilution method. Conditions: ATCC 6275, 24 h. The essentials:
as §1

Assay [1] deals with Mycobacterium tuberculosis. Briefly: Antitubercular activity against Mycobacterium tuberculosis H37Rv after 21 days by broth dilution assay. The following applies: 504 h. The essentials:
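H37Rv frozen stock in Middlebrook 7H9 broth with 10% albumin-dextrose-catalase and 0.2% glycerol, thawed and diluted to 10⁵ cfu mL⁻¹. Compounds dissolved in DMSO, diluted in broth (final DMSO 1.3%). U-tubes inoculated, incubated 37 °C for 21 days. Growth scored visually against drug-free and inoculum-free controls and isoniazid. MIC = lowest concentration inhibiting […] of starting population.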

As a reminder, the MIC is the lowest concentration that inhibits growth of the organism. Read a low MIC as a more susceptible organism. Consider `CC(C)c1csc(C(=O)N/N=C/c2ccc(N(C)C)cc2)n1`, for which the minimum inhibitory concentration (MIC) came to 250 µg/mL (≈ 790 µM) against Staphylococcus aureus; 125 µg/mL (≈ 395 µM) in the assay with Enterococcus faecalis; 125 µg/mL (≈ 395 µM) in the assay with Bacillus subtilis; 125 µg/mL (≈ 395 µM) against Klebsiella pneumoniae; 31.2 µg/mL (≈ 98.8 µM) with Escherichia coli; 31.2 µg/mL (≈ 98.8 µM) with Pseudomonas aeruginosa. Also, the MIC in the assay with Saccharomyces cerevisiae worked out at 250 µg/mL (≈ 790 µM); against Candida tropicalis, 125 µg/mL (≈ 395 µM); against Aspergillus niger it was 62.5 µg/mL (≈ 198 µM); in [1], 125 µg/mL (≈ 395 µM).
Take `CC(C)=NNC(=O)c1nc(C(C)C)cs1`: the minimal inhibitory concentration (MIC) is 250 µg/mL (≈ 1110 µM) against Staphylococcus aureus; 125 µg/mL (≈ 555 µM) in the assay with Enterococcus faecalis; 125 µg/mL (≈ 555 µM) against Bacillus subtilis; 125 µg/mL (≈ 555 µM) in the assay with Klebsiella pneumoniae; 125 µg/mL (≈ 555 µM) against Escherichia coli; 125 µg/mL (≈ 555 µM) in the assay on Pseudomonas aeruginosa. In addition, the MIC is 500 µg/mL (≈ 2220 µM) against Saccharomyces cerevisiae, 125 µg/mL (≈ 555 µM) against Candida tropicalis, 500 µg/mL (≈ 2220 µM) in the assay with Aspergillus niger and 125 µg/mL (≈ 555 µM) in assay [1].
In the case of `OC(Cn1cncn1)(Cn1cncn1)c1ccc(F)cc1F` [FLUCONAZOLE], the minimal inhibitory concentration (MIC) against Saccharomyces cerevisiae, in the assay with Candida tropicalis and with Aspergillus niger was not above 1 µg/mL each time.
For `C/C(=N/NC(=O)c1nc(C(C)C)cs1)c1ccc(O)cc1`, the MIC with Staphylococcus aureus is 125 µg/mL (≈ 412 µM); in the assay on Enterococcus faecalis, 125 µg/mL (≈ 412 µM); against Bacillus subtilis, 250 µg/mL (≈ 824 µM); against Klebsiella pneumoniae it was 250 µg/mL (≈ 824 µM); in the assay on Escherichia coli, 125 µg/mL (≈ 412 µM); with Pseudomonas aeruginosa, 125 µg/mL (≈ 412 µM). Further, the MIC in the assay on Saccharomyces cerevisiae was 31.2 µg/mL (≈ 103 µM); against Candida tropicalis it was 31.2 µg/mL (≈ 103 µM); with Aspergillus niger, 125 µg/mL (≈ 412 µM); in assay [1], 125 µg/mL (≈ 412 µM).
Take `C/C(=N/NC(=O)c1nc(C(C)C)cs1)c1ccc(C)cc1`: the MIC against Staphylococcus aureus was 250 µg/mL (≈ 829 µM); against Enterococcus faecalis, 125 µg/mL (≈ 415 µM); against Bacillus subtilis, 250 µg/mL (≈ 829 µM); against Klebsiella pneumoniae, 125 µg/mL (≈ 415 µM); against Escherichia coli, 250 µg/mL (≈ 829 µM); in the assay on Pseudomonas aeruginosa, 250 µg/mL (≈ 829 µM). Moreover, the minimal inhibitory concentration (MIC) in the assay on Saccharomyces cerevisiae amounted to 125 µg/mL (≈ 415 µM); in the assay on Candida tropicalis, 250 µg/mL (≈ 829 µM); in the assay on Aspergillus niger it was 500 µg/mL (≈ 1660 µM); in assay [1] it was 125 µg/mL (≈ 415 µM).
For the compound `CC(=O)N1N=C(c2nc(C(C)C)cs2)OC1c1ccc([N+](=O)[O-])cc1` (centres undefined), the MIC with Staphylococcus aureus was 125 µg/mL (≈ 347 µM); in the assay on Enterococcus faecalis it was 125 µg/mL (≈ 347 µM); against Bacillus subtilis it was 250 µg/mL (≈ 694 µM); in the assay on Klebsiella pneumoniae, 125 µg/mL (≈ 347 µM); against Escherichia coli, 250 µg/mL (≈ 694 µM); against Pseudomonas aeruginosa it was 125 µg/mL (≈ 347 µM). Moreover, the minimal inhibitory concentration (MIC) against Saccharomyces cerevisiae was 500 µg/mL (≈ 1390 µM); with Candida tropicalis, 125 µg/mL (≈ 347 µM); against Aspergillus niger, 31.2 µg/mL (≈ 86.7 µM); in [1] it was 62.5 µg/mL (≈ 173 µM).
`C/C(=N/NC(=O)c1nc(C(C)C)cs1)c1ccc([N+](=O)[O-])cc1`: the minimal inhibitory concentration (MIC) with Staphylococcus aureus, in the assay on Enterococcus faecalis, in the assay on Bacillus subtilis, against Klebsiella pneumoniae, against Escherichia coli and against Pseudomonas aeruginosa was 250 µg/mL (≈ 752 µM) throughout. Moreover, the minimal inhibitory concentration (MIC) stood at 500 µg/mL (≈ 1500 µM) against Saccharomyces cerevisiae, 125 µg/mL (≈ 376 µM) against Candida tropicalis, 125 µg/mL (≈ 376 µM) against Aspergillus niger and 125 µg/mL (≈ 376 µM) in assay [1].
On to `CC(=O)N1N=C(c2nc(C(C)C)cs2)OC1c1ccc(N(C)C)cc1` (centres undefined), for which the MIC against Staphylococcus aureus worked out at 125 µg/mL (≈ 349 µM); with Enterococcus faecalis it was 125 µg/mL (≈ 349 µM); against Bacillus subtilis, 31.2 µg/mL (≈ 87.2 µM); in the assay on Klebsiella pneumoniae it was 31.2 µg/mL (≈ 87.2 µM); against Escherichia coli it was 16 µg/mL (≈ 44.6 µM); against Pseudomonas aeruginosa, 16 µg/mL (≈ 44.6 µM). Moreover, the MIC against Saccharomyces cerevisiae was 31.2 µg/mL (≈ 87.2 µM); with Candida tropicalis it was 31.2 µg/mL (≈ 87.2 µM); in the assay on Aspergillus niger, 31.2 µg/mL (≈ 87.2 µM); in assay [1], 62.5 µg/mL (≈ 174 µM).
Regarding `C/C(=N/NC(=O)c1nc(C(C)C)cs1)c1ccccc1`, the MIC against Staphylococcus aureus was 250 µg/mL (≈ 870 µM); in the assay with Enterococcus faecalis it was 250 µg/mL (≈ 870 µM); against Bacillus subtilis, 250 µg/mL (≈ 870 µM); against Klebsiella pneumoniae it was 125 µg/mL (≈ 435 µM); in the assay on Escherichia coli, 125 µg/mL (≈ 435 µM); in the assay with Pseudomonas aeruginosa, 250 µg/mL (≈ 870 µM). Further, the MIC against Saccharomyces cerevisiae worked out at 500 µg/mL (≈ 1740 µM); in the assay on Candida tropicalis, 500 µg/mL (≈ 1740 µM); with Aspergillus niger, 250 µg/mL (≈ 870 µM); in [1], 125 µg/mL (≈ 435 µM).
With `CCn1cc(C(=O)O)c(=O)c2cc(F)c(N3CCNCC3)cc21` [NORFLOXACIN], the MIC against Staphylococcus aureus is not above 5 µg/mL; against Enterococcus faecalis, not above 5 µg/mL; with Bacillus subtilis it was not above 1 µg/mL; in the assay with Klebsiella pneumoniae, not above 1 µg/mL; against Escherichia coli it was not above 1 µg/mL; against Pseudomonas aeruginosa, not above 5 µg/mL.
`C/C(=N/NC(=O)c1nc(C(C)C)cs1)c1ccc(Cl)cc1`: the minimal inhibitory concentration (MIC) against Staphylococcus aureus was determined as 125 µg/mL (≈ 388 µM); in the assay on Enterococcus faecalis, 125 µg/mL (≈ 388 µM); in the assay on Bacillus subtilis, 31.2 µg/mL (≈ 97.1 µM); in the assay with Klebsiella pneumoniae, 125 µg/mL (≈ 388 µM); in the assay on Escherichia coli, 125 µg/mL (≈ 388 µM); against Pseudomonas aeruginosa it was 125 µg/mL (≈ 388 µM). The MIC against Saccharomyces cerevisiae turned out to be 125 µg/mL (≈ 388 µM); in the assay on Candida tropicalis, 125 µg/mL (≈ 388 µM); against Aspergillus niger it was 125 µg/mL (≈ 388 µM); in assay [1], 62.5 µg/mL (≈ 194 µM).
